Test [1] can be described thus: In Vitro evaluation for the affinity for the diltiazem receptor in isolated guinea pig skeletal muscle microsomal preparations by inhibiting [3H]diltiazem binding. The test is classed as microsomes, Cavia porcellus, Muscle tissue. The essentials:
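Membranes from male guinea pig (350–450 g) hind-limb muscle, mainly quadriceps and gastrocnemius, in 50 mM Tris-HCl. 125–250 μg protein incubated with [3H]-d-cis-diltiazem and competing drug, 250 μL final, 30 °C for 1 h. Rapid GF/B filtration and scintillation counting. Nonspecific binding defined with 100 μM unlabeled diltiazem. Kd calculated from concentration–response curves for inhibition of specific binding; ±SEM.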

For the next test, the species on record is Oryctolagus cuniculus. Put plainly: Vasorelaxant effects in circumferential strips of potassium-depolarized rabbit aorta. (IC50 in rabbit aorta strips contracted with KCl(95% confidence interval)). The test is classed as functional, organism-based. Conditions: Oryctolagus cuniculus, Aorta. The essentials:
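Circumferential strips of rabbit thoracic aorta, contracted by depolarization with 100 mM KCl, then exposed to various concentrations of compound.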

Test [2] relates to Rattus norvegicus. Put plainly: In vivo evaluation for the percentage decrease in blood pressure at 135 umol/kg administered through oral route in spontaneously hypertensive rats and observed for 0-6 h. The test is classed as functional. In short, it runs like this:
(§1)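 Male spontaneously hypertensive rats, 15 weeks old, dosed by oral gavage at 135 μmol/kg. Blood pressure recorded directly via an indwelling abdominal aortic catheter exteriorized in the intrascapular region. Sampled over 20-s intervals every 5 min for 24 h. Value is the maximum percent fall in systolic pressure from predrug control within the stated period, mean of five rats.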

The subject of test [3] is Rattus norvegicus. Put plainly: In vivo evaluation for the percentage decrease in blood pressure at 270 umol/kg administered through oral route in spontaneously hypertensive rats and observed for 12-18 h. The test is classed as functional.
The test system of test [4] is Rattus norvegicus. Put plainly: In vivo evaluation for the percentage decrease in blood pressure at 135 umol/kg administered through oral route in spontaneously hypertensive rats and observed for 6-12 h. The test is classed as functional. In short, it runs like this: as §1

Each structure is given as a SMILES string.

In the case of `COc1ccc([C@@H]2Cc3ccccc3N(CCN(C)C)C(=O)[C@@H]2OC(C)=O)cc1.Cl`, the Kd in test [1] is 5.1 µM. Also, in the test filed under Oryctolagus cuniculus, half-maximal inhibition (IC50) was put at 4.7 µM. The Decrease in the test on Rattus norvegicus [2] came out at 8%; with Rattus norvegicus [3], 13%; in the test on Rattus norvegicus [4], 8%.

A word on the Kd: it is the constant that tells how readily two partners part at equilibrium. A low value points to a tighter complex. A word on the IC50: it is the point on the concentration scale where inhibition reaches its midpoint. Higher therefore signals weaker potency in that assay.

Source of the values: ChEMBL document CHEMBL1125382, “Benzazepinone calcium channel blockers. 2. Structure-activity and drug metabolism studies leading to potent antihypertensive agents. Comparison with benzothiazepinones” (J Med Chem, 1992).
